Laboratory results: ChEMBL document CHEMBL1629583, “Establishment of in vitro susceptibility testing methodologies and comparative activities of piperacillin in combination with the penem {beta}-lactamase inhibitor BLI-489” (2009)

Legend:
Type in all cases: functional
Enterococcus faecalis [1] = experiment: Antimicrobial activity against vancomycin-resistant Enterococcus faecalis clinical isolate after 18 to 22 hrs by broth microdilution method in presence of beta-lactamase inhibitor BLI-489
In short: (§1)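 CLSI broth microdilution in Mueller-Hinton II broth. Antibiotic in serial dilution with the β-lactamase inhibitor held at a constant 4 μg/ml. Inoculum 10^5 CFU/ml. Incubated 18 to 22 h at 35°C in ambient air.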

Streptococcus pneumoniae [2] = experiment: Antimicrobial activity against penicillin-resistant Streptococcus pneumoniae clinical isolate after 18 to 22 hrs by broth microdilution method in presence of beta-lactamase inhibitor BLI-489
In short: as §1, with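 “broth with 5% lysed horse blood.” for “broth.”, “air. MIC is the lowest concentration with no growth visible to the eye.” for “air.”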

Enterobacter cloacae = experiment: Antimicrobial activity against AmpC beta-lactamase-producing Enterobacter cloacae clinical isolate after 18 to 22 hrs by broth microdilution method in presence of beta-lactamase inhibitor Tazobactam
In short: (§2)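 Piperacillin-tazobactam was tested on recent clinical isolates by CLSI broth microdilution in Mueller-Hinton II broth, with tazobactam at constant 4 μg/ml. Wells held 10^5 CFU/ml and were incubated 18 to 22 h at 35°C in ambient air. MIC was the lowest concentration with no growth visible to the unaided eye.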

[3] = system: Enterococcus casseliflavus; experiment: Antimicrobial activity against Enterococcus casseliflavus clinical isolate after 18 to 22 hrs by broth microdilution method in presence of beta-lactamase inhibitor Tazobactam; in short: as §2
Klebsiella pneumoniae = experiment: Antimicrobial activity against Klebsiella pneumoniae clinical isolate after 18 to 22 hrs by broth microdilution method in presence of beta-lactamase inhibitor Tazobactam
In short: (§3)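 Piperacillin-tazobactam was tested by CLSI broth microdilution in Mueller-Hinton II broth against clinical isolates. Inoculum was 10^5 CFU/ml, with 18 to 22 h incubation at 35°C in ambient air. MIC was read as the lowest concentration completely inhibiting visible growth.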

Streptococcus pneumoniae [4] = experiment: Antimicrobial activity against penicillin-susceptible Streptococcus pneumoniae clinical isolate after 18 to 22 hrs by broth microdilution method in presence of beta-lactamase inhibitor Tazobactam
In short: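 Broth microdilution per CLSI in Mueller-Hinton II broth supplemented with 5% lysed horse blood, using serial dilutions of piperacillin-tazobactam. Inoculum was 10^5 CFU/ml. Incubation was 18 to 22 h at 35°C in ambient air. MIC was the lowest concentration with no growth visible to the unaided eye.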

Acinetobacter baumannii = experiment: Antimicrobial activity against Acinetobacter baumannii clinical isolate after 18 to 22 hrs by broth microdilution method in presence of beta-lactamase inhibitor BLI-489
In short: (§4)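 CLSI broth microdilution in Mueller-Hinton II broth. Piperacillin serial dilutions were combined with BLI-489 held constant at 4 μg/ml. Inoculum was 10^5 CFU/ml. Plates were incubated 18 to 22 h at 35°C in ambient air. MIC was the lowest concentration completely inhibiting growth seen by the unaided eye. Piperacillin-tazobactam interpretive criteria were applied.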

Acinetobacter johnsonii = experiment: Antimicrobial activity against Acinetobacter johnsonii clinical isolate after 18 to 22 hrs by broth microdilution method in presence of beta-lactamase inhibitor Tazobactam; in short: as §2
Enterococcus faecalis [5] = experiment: Antimicrobial activity against vancomycin-resistant Enterococcus faecalis clinical isolate after 18 to 22 hrs by broth microdilution method in presence of beta-lactamase inhibitor Tazobactam; in short: as §1
Enterococcus gallinarum = experiment: Antimicrobial activity against Enterococcus gallinarum clinical isolate after 18 to 22 hrs by broth microdilution method in presence of beta-lactamase inhibitor BLI-489
In short: (§5)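 CLSI broth microdilution in Mueller-Hinton II broth. Serial dilutions of piperacillin were tested with BLI-489 held at a constant 4 μg/ml. Inoculum was 10^5 CFU/ml. Plates were incubated 18 to 22 h at 35°C in ambient air. MIC was the lowest concentration giving complete growth inhibition by unaided eye.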

Burkholderia cepacia = experiment: Antimicrobial activity against Burkholderia cepacia clinical isolate after 18 to 22 hrs by broth microdilution method in presence of beta-lactamase inhibitor BLI-489; in short: as §4
Escherichia coli = experiment: Antimicrobial activity against class A extended spectrum beta-lactamase- producing Escherichia coli clinical isolate after 18 to 22 hrs by broth microdilution method in presence of beta-lactamase inhibitor BLI-489
In short: (§6)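 Piperacillin serially diluted with BLI-489 held at a constant 4 μg/ml, by CLSI broth microdilution in Mueller-Hinton II broth. Inoculum was 10^5 CFU/ml. Plates were incubated 18 to 22 h at 35°C in ambient air. MIC was the lowest concentration completely inhibiting growth seen by the unaided eye.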

Providencia stuartii [6] = experiment: Antimicrobial activity against Providencia stuartii clinical isolate after 18 to 22 hrs by broth microdilution method in presence of beta-lactamase inhibitor Tazobactam; in short: as §3
Acinetobacter junii = experiment: Antimicrobial activity against Acinetobacter junii clinical isolate after 18 to 22 hrs by broth microdilution method in presence of beta-lactamase inhibitor BLI-489; in short: as §4
[7] = system: Staphylococcus epidermidis; experiment: Antimicrobial activity against methicillin-susceptible Staphylococcus epidermidis clinical isolate after 18 to 22 hrs by broth microdilution method in presence of beta-lactamase inhibitor BLI-489; in short: as §6
[8] = system: Acinetobacter calcoaceticus; experiment: Antimicrobial activity against Acinetobacter calcoaceticus clinical isolate after 18 to 22 hrs by broth microdilution method in presence of beta-lactamase inhibitor Tazobactam; in short: as §2
Enterococcus faecium = experiment: Antimicrobial activity against Enterococcus faecium clinical isolate after 18 to 22 hrs by broth microdilution method in presence of beta-lactamase inhibitor BLI-489; in short: as §5
[9] = system: Haemophilus parainfluenzae; experiment: Antimicrobial activity against Haemophilus parainfluenzae clinical isolate after 18 to 22 hrs by broth microdilution method in presence of beta-lactamase inhibitor BLI-489
In short: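 Haemophilus isolates were tested in Haemophilus test medium by CLSI broth microdilution. Serial piperacillin dilutions carried BLI-489 fixed at 4 μg/ml. Inoculum was 10^5 CFU/ml, incubated 18 to 22 h at 35°C in ambient air. MIC was the lowest concentration completely inhibiting growth by eye.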

Providencia stuartii [10] = experiment: Antimicrobial activity against Providencia stuartii clinical isolate after 18 to 22 hrs by broth microdilution method in presence of beta-lactamase inhibitor BLI-489; in short: as §5
Enterococcus avium = experiment: Antimicrobial activity against Enterococcus avium clinical isolate after 18 to 22 hrs by broth microdilution method in presence of beta-lactamase inhibitor BLI-489; in short: as §4

CCN1CCN(C(=O)N[C@@H](C(=O)N[C@@H]2C(=O)N3[C@@H]2SC(C)(C)[C@@H]3C(=O)O)c2ccccc2)C(=O)C1=O [PIPERACILLIN]
4 µg/mL: MIC90 (Streptococcus pneumoniae [2]) | MIC50 [3] | MIC50 (Acinetobacter junii) | MIC50 (Enterococcus faecium)
0.015 µg/mL: MIC90 (Streptococcus pneumoniae [4])
8 µg/mL: MIC50 (Enterobacter cloacae) | MIC90 (Enterococcus gallinarum) | MIC90 (Providencia stuartii [10]) | MIC50 (Enterococcus avium)
64 µg/mL: MIC90 (Enterococcus faecalis [1]) | MIC50 (Escherichia coli)
32 µg/mL: MIC90 (Enterobacter cloacae) | MIC90 (Acinetobacter johnsonii) | MIC90 (Enterococcus avium)
≤ 0.004 µg/mL: MIC [7] | MIC50 [7] | MIC90 [7] | MIC [9] | MIC50 [9] | MIC90 [9]
2 µg/mL: MIC (Enterococcus faecalis [1]) | MIC50 (Enterococcus faecalis [1]) | MIC50 (Streptococcus pneumoniae [2]) | MIC50 (Klebsiella pneumoniae) | MIC50 (Enterococcus faecalis [5]) | MIC50 (Enterococcus gallinarum) | MIC90 (Burkholderia cepacia) | MIC50 (Providencia stuartii [6])
0.008 µg/mL: MIC50 (Streptococcus pneumoniae [4])
≤ 0.12 µg/mL: MIC50 (Acinetobacter johnsonii)
16 µg/mL: MIC90 [3] | MIC90 (Klebsiella pneumoniae) | MIC90 (Providencia stuartii [6]) | MIC90 (Acinetobacter junii)
128 µg/mL: MIC90 (Escherichia coli)
1 µg/mL: MIC50 (Burkholderia cepacia) | MIC50 (Providencia stuartii [10])
> 128 µg/mL: MIC50 (Acinetobacter baumannii) | MIC90 (Acinetobacter baumannii) | MIC90 (Enterococcus faecalis [5]) | MIC50 [8] | MIC90 [8] | MIC90 (Enterococcus faecium)
